According to ChEMBL document CHEMBL4706541, “Design and synthesis of 1H-indazole-3-carboxamide derivatives as potent and selective PAK1 inhibitors with anti-tumour migration and invasion activities” (Eur J Med Chem, 2020):

Legend:
[1] = biological target: Voltage-gated inwardly rectifying potassium channel KCNH2 (Homo sapiens, UniProt Q12809); assay: Inhibition of human ERG
[2] = biological target: Tyrosine-protein kinase ABL1 (Homo sapiens) (UniProt P00519); assay: Inhibition of ABL1 (unknown origin) assessed as residual activity at 0.1 uM preincubated for 20 min followed by [gamma33P]ATP addition and measured after 120 mins by Hotspot assay relative to control; details: time 140.0 min
Method in brief: (§1)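 Radiometric HotSpot kinase assay. Kinase and substrate are combined in 20 mM Hepes pH 7.5, 10 mM MgCl2, 1 mM EGTA, 0.02% Brij35, 0.02 mg/mL BSA, 0.1 mM Na3VO4, 2 mM DTT and 1% DMSO. Compound is added and preincubated 20 min at room temperature. The reaction starts with ATP plus 33P-ATP at 10 µM final and runs 120 min at 25 °C. Filter-binding read-out, given as % activity remaining versus DMSO.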

[3] = biological target: Serine/threonine-protein kinase B-raf (Homo sapiens) (UniProt P15056); assay: Inhibition of BRAF (unknown origin) assessed as residual activity at 0.1 uM preincubated for 20 min followed by [gamma33P]ATP addition and measured after 120 mins by Hotspot assay relative to control; details: time 140.0 min; method in brief: as §1
[4] = biological target: Tyrosine-protein kinase BTK (Homo sapiens) (UniProt Q06187); assay: Inhibition of BTK (unknown origin) assessed as residual activity at 0.1 uM preincubated for 20 min followed by [gamma33P]ATP addition and measured after 120 mins by Hotspot assay relative to control; details: time 140.0 min; method in brief: as §1
[5] = biological target: Mast/stem cell growth factor receptor Kit (Homo sapiens) (UniProt P10721); assay: Inhibition of c-Kit (unknown origin) assessed as residual activity at 0.1 uM preincubated for 20 min followed by [gamma33P]ATP addition and measured after 120 mins by Hotspot assay relative to control; details: time 140.0 min; method in brief: as §1
[6] = biological target: CDK6/cyclin D1 (Homo sapiens) (UniProt P24385+Q00534); assay: Inhibition of CDK6/cyclin Dl (unknown origin) assessed as residual activity at 0.1 uM preincubated for 20 min followed by [gamma33P]ATP addition and measured after 120 mins by Hotspot assay relative to control; assay type: protein-complex assay; details: time 140.0 min; method in brief: as §1
[7] = biological target: Epidermal growth factor receptor (Homo sapiens) (UniProt P00533); assay: Inhibition of EGFR (unknown origin) assessed as residual activity at 0.1 uM preincubated for 20 min followed by [gamma33P]ATP addition and measured after 120 mins by Hotspot assay relative to control; details: time 140.0 min; method in brief: as §1
[8] = biological target: Ephrin type-A receptor 1 (Homo sapiens) (UniProt P21709); assay: Inhibition of EPHA1 (unknown origin) assessed as residual activity at 0.1 uM preincubated for 20 min followed by [gamma33P]ATP addition and measured after 120 mins by Hotspot assay relative to control; details: time 140.0 min; method in brief: as §1
[9] = biological target: Mitogen-activated protein kinase 3 (Homo sapiens) (UniProt P27361); assay: Inhibition of ERK1 (unknown origin) assessed as residual activity at 0.1 uM preincubated for 20 min followed by [gamma33P]ATP addition and measured after 120 mins by Hotspot assay relative to control; details: time 140.0 min; method in brief: as §1
[10] = biological target: Receptor-type tyrosine-protein kinase FLT3 (Homo sapiens) (UniProt P36888); assay: Inhibition of FLT3 (unknown origin) assessed as residual activity at 0.1 uM preincubated for 20 min followed by [gamma33P]ATP addition and measured after 120 mins by Hotspot assay relative to control; details: time 140.0 min; method in brief: as §1
[11] = biological target: Tyrosine-protein kinase JAK1 (Homo sapiens) (UniProt P23458); assay: Inhibition of JAK1 (unknown origin) assessed as residual activity at 0.1 uM preincubated for 20 min followed by [gamma33P]ATP addition and measured after 120 mins by Hotspot assay relative to control; details: time 140.0 min; method in brief: as §1
[12] = biological target: Tyrosine-protein kinase Lck (Homo sapiens) (UniProt P06239); assay: Inhibition of LCK (unknown origin) assessed as residual activity at 0.1 uM preincubated for 20 min followed by [gamma33P]ATP addition and measured after 120 mins by Hotspot assay relative to control; details: time 140.0 min; method in brief: as §1
[13] = biological target: LIM domain kinase 1 (Homo sapiens) (UniProt P53667); assay: Inhibition of LIMK1 (unknown origin) assessed as residual activity at 0.1 uM preincubated for 20 min followed by [gamma33P]ATP addition and measured after 120 mins by Hotspot assay relative to control; details: time 140.0 min; method in brief: as §1
[14] = biological target: Dual specificity mitogen-activated protein kinase kinase 1 (Homo sapiens) (UniProt Q02750); assay: Inhibition of MEK1 (unknown origin) assessed as residual activity at 0.1 uM preincubated for 20 min followed by [gamma33P]ATP addition and measured after 120 mins by Hotspot assay relative to control; details: time 140.0 min; method in brief: as §1
[15] = biological target: Serine/threonine-protein kinase 24 (Homo sapiens) (UniProt Q9Y6E0); assay: Inhibition of STK24 (unknown origin) assessed as residual activity at 0.1 uM preincubated for 20 min followed by [gamma33P]ATP addition and measured after 120 mins by Hotspot assay relative to control; details: time 140.0 min; method in brief: as §1
[16] = biological target: Mitogen-activated protein kinase 14 (Homo sapiens) (UniProt Q16539); assay: Inhibition of P38alpha (unknown origin) assessed as residual activity at 0.1 uM preincubated for 20 min followed by [gamma33P]ATP addition and measured after 120 mins by Hotspot assay relative to control; details: time 140.0 min; method in brief: as §1
[17] = biological target: Serine/threonine-protein kinase PAK 1 (Homo sapiens, UniProt Q13153); assay: (§2) Inhibition of full length recombinant human N-terminal GST/His6-tagged PAK1 expressed in sf9 insect cells assessed as residual activity at 0.1 uM using tetra LRRWSLG as substrate preincubated for 20 min followed by [gamma33P]ATP addition and measured after 120 mins by Hotspot assay relative to control; details: time 140.0 min; method in brief: as §1
[18] = biological target: Serine/threonine-protein kinase PAK 2 (Homo sapiens) (UniProt Q13177); assay: as §2, with “Inhibtion” for “Inhibition”, “of” for “of full length”, “PAK2 (D3 to R524 residues)” for “PAK1”, “RRRLSFAEPG” for “tetra LRRWSLG”; details: time 140.0 min; method in brief: as §1
[19] = biological target: Serine/threonine-protein kinase PAK 4 (Homo sapiens, UniProt O96013); assay: (§3) Inhibtion of full length recombinant human N-terminal GST/His6-tagged PAK4 expressed in baculovirus infected sf9 insect cells assessed as residual activity at 0.1 uM using tetra LRRWSLG as substrate preincubated for 20 min followed by [gamma33P]ATP addition and measured after 120 mins by Hotspot assay relative to control; details: time 140.0 min; method in brief: as §1
[20] = biological target: Serine/threonine-protein kinase PAK 5 (Homo sapiens) (UniProt Q9P286); assay: Inhibtion of recombinant human PAK5 expressed in baculovirus infected sf9 insect cells assessed as residual activity at 0.1 uM using RRRLSFAEPG as substrate preincubated for 20 min followed by [gamma33P]ATP addition and measured after 120 mins by Hotspot assay relative to control; details: time 140.0 min; method in brief: as §1
[21] = biological target: Serine/threonine-protein kinase PAK 6 (Homo sapiens) (UniProt Q9NQU5); assay: as §3, with “PAK6” for “PAK4”, “in” for “in baculovirus infected”; details: time 140.0 min; method in brief: as §1
MDA-MB-231 = assay: Antiproliferative activity against human MDA-MB-231 cells assessed as growth inhibition at 1 uM after 72 hrs by Cell Titer-Glo assay relative to control; assay type: functional; details: read-out: GI
Method in brief: (§4)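 Cells kept at 37 °C in 5% CO2 and plated at 4000 per well. Treated with compound for 72 h. Viability read by CellTiter-Glo luminescence. Each compound run in duplicate, data as means ± SD.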

HCT-116 = assay: Antiproliferative activity against human HCT-116 cells assessed as growth inhibition at 1 uM after 72 hrs by Cell Titer-Glo assay relative to control; assay type: functional; details: read-out: GI; method in brief: as §4

Chain of Ephrin type-A receptor 1 (Homo sapiens) (P21709 whole entry): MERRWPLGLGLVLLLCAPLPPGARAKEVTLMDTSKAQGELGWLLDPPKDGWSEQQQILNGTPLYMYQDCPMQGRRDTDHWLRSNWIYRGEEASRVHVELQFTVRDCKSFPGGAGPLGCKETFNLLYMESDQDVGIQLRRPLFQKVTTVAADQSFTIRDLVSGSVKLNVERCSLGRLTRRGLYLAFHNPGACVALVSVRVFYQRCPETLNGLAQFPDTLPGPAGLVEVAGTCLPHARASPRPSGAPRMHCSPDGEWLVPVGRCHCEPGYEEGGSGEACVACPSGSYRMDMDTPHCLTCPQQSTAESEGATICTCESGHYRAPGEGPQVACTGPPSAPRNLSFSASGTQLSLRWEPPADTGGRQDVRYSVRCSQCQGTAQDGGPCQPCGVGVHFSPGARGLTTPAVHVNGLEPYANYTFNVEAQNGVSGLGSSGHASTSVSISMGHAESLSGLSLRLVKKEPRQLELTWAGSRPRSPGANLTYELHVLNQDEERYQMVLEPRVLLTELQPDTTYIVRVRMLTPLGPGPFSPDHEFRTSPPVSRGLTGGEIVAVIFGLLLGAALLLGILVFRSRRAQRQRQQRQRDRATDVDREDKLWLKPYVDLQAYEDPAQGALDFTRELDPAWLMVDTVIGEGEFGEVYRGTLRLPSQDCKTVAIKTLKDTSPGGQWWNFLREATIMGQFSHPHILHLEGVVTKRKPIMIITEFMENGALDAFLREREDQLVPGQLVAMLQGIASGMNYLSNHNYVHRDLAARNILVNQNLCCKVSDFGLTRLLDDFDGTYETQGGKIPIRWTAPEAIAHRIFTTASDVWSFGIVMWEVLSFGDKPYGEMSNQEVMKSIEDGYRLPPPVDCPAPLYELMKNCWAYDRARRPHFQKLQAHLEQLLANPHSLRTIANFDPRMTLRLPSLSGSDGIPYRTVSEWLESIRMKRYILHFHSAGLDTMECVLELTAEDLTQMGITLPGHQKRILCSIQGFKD
Chain of Mast/stem cell growth factor receptor Kit (Homo sapiens) (P10721 whole entry): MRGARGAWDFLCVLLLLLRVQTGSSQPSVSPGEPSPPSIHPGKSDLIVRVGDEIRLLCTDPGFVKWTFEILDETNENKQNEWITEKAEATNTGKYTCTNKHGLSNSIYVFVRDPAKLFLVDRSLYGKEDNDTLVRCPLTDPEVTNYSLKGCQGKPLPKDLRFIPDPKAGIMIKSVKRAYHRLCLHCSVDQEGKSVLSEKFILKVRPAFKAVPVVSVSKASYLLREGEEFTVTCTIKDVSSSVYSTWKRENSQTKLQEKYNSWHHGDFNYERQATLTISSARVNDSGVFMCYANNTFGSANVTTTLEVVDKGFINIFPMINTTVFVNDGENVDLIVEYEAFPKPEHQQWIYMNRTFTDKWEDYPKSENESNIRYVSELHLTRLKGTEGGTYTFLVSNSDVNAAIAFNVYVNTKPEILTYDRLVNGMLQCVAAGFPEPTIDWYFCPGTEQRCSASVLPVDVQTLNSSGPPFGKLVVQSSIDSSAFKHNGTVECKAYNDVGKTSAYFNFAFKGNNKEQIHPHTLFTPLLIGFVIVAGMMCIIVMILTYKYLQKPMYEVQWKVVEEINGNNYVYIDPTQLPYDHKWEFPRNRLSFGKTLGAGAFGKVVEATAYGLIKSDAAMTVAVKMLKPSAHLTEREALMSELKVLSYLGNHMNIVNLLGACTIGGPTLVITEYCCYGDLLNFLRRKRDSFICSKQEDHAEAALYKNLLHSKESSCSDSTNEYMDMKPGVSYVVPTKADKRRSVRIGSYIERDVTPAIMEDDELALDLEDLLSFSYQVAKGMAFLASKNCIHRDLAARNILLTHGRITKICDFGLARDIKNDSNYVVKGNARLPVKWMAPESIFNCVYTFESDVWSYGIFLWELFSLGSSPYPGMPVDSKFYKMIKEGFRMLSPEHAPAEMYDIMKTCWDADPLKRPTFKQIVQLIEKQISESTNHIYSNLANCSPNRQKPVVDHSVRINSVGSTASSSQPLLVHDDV
Chain of Serine/threonine-protein kinase B-raf (Homo sapiens) (P15056 whole entry): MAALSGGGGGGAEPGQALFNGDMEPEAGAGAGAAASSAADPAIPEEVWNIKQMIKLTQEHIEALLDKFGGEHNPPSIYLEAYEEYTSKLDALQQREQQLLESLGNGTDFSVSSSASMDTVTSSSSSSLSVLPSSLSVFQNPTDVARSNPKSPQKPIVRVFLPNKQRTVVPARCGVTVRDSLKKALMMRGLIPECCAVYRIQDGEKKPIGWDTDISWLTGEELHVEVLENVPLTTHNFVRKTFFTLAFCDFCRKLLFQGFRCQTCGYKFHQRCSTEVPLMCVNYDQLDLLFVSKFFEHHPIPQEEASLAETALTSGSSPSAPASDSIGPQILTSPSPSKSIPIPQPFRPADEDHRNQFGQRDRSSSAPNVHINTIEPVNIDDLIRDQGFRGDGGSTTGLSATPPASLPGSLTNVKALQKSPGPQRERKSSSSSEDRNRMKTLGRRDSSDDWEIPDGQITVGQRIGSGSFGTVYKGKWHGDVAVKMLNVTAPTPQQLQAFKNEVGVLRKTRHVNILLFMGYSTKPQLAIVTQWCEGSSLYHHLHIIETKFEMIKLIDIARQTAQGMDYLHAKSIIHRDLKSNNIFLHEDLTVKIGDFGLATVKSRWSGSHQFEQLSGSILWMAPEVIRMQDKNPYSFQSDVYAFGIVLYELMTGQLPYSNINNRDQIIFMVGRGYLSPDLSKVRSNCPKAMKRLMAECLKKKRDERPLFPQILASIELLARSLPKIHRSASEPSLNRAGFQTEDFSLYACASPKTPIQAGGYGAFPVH
Chain of Voltage-gated inwardly rectifying potassium channel KCNH2 (Q12809 whole entry): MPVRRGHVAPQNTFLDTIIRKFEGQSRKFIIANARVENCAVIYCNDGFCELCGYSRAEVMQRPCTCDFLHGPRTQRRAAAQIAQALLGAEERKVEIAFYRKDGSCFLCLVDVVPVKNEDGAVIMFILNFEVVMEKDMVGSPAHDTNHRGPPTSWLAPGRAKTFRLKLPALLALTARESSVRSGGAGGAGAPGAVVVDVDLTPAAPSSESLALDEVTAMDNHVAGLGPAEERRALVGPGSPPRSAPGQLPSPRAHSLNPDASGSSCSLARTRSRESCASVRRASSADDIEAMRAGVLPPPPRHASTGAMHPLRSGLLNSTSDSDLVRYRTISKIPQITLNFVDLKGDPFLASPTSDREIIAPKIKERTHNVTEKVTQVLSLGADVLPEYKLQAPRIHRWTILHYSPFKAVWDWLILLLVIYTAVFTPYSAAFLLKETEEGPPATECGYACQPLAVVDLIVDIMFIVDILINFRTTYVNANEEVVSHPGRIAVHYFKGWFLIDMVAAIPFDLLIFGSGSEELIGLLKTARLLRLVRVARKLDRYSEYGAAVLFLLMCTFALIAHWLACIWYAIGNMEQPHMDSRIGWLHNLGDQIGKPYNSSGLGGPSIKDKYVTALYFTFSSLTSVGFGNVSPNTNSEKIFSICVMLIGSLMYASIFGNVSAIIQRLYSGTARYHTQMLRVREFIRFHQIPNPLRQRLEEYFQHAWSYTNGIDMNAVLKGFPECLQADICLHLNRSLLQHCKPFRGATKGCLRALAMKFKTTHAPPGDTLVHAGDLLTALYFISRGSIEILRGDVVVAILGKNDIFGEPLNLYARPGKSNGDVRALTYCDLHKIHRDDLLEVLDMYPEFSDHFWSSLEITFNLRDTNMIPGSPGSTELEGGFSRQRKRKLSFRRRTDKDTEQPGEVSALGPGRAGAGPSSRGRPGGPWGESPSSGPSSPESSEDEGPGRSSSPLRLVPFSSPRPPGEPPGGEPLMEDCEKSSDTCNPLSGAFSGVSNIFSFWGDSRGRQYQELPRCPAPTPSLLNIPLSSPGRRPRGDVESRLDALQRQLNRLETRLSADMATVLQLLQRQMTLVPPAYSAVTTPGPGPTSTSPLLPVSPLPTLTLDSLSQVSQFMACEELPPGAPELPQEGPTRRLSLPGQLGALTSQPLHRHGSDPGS
Chain of Mitogen-activated protein kinase 14 (Homo sapiens) (Q16539 whole entry): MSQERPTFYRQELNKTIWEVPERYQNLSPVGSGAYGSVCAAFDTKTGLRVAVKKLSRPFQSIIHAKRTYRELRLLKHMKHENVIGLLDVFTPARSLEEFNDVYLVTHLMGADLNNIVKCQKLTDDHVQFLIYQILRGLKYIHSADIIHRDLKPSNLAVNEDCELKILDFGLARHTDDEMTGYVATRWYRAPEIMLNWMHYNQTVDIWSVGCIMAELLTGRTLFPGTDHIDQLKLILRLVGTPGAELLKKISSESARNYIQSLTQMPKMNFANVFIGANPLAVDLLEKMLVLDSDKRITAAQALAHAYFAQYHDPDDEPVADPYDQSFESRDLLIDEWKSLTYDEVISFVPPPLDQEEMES
Chain of Serine/threonine-protein kinase PAK 6 (Homo sapiens) (Q9NQU5 whole entry, looked up): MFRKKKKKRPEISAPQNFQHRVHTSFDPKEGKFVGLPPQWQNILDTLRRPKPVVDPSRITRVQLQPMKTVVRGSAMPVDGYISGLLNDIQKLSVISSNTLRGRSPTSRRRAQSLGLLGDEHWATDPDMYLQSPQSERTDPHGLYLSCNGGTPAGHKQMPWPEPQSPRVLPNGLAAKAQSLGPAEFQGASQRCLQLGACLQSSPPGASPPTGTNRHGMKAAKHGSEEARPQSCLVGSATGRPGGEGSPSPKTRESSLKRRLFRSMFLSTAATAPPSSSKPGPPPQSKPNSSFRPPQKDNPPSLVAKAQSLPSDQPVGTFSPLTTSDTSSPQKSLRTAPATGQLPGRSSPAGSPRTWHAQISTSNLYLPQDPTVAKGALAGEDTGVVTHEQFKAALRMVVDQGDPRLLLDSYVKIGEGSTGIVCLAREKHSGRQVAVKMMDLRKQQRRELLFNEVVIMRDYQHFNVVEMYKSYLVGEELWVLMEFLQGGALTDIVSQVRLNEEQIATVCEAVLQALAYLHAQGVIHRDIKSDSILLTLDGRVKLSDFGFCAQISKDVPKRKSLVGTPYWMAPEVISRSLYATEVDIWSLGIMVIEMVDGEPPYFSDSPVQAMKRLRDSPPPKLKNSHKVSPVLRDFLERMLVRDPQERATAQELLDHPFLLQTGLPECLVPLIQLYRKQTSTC

- Activity [2]: 106%
- Activity [3]: 84.4%
- Activity [4]: 99.1%
- Activity [5]: 99.2%
- Activity [6]: 112%
- Activity [7]: 89.3%
- Activity [8]: 91.9%
- Activity [9]: 99%
- Activity [10]: 98.8%
- Activity [11]: 88.7%
- Activity [12]: 88.6%
- Activity [13]: 115%
- Activity [14]: 84.4%
- Activity [15]: 64%
- Activity [16]: 78%
- Activity [17]: 27.6%
- Activity [18]: 28%
- Activity [19]: 104%
- Activity [20]: 116%
- Activity [21]: 80%
Structure (SMILES): Cc1cccn(-c2ccc(-c3ccc4c(C(=O)NCc5ccncc5)n[nH]c4c3)c(Cl)c2)c1=O
- IC50 [1]: 16 µM
- inhibition of growth at 1 µM (MDA-MB-231): 6.31%
- inhibition of growth at 1 µM (HCT-116): 8.73%
